In ChEMBL document CHEMBL1165947, “Synthesis and antitumor activity of 2,5-bis(3'-indolyl)-furans and 3,5-bis(3'-indolyl)-isoxazoles, nortopsentin analogues” (Bioorg Med Chem, 2010):
Values after ≈ are worked out from the molar mass of the structure shown.

Key:
[1] = Cytotoxicity against human 1781L cells after 4 days by modified propidium iodide staining-based fluorescence assay; type: functional, cell-based; conditions: 96 h
Outline: (§1)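 Cells cultured in RPMI 1640 with 10% fetal calf serum and 0.1 mg/mL gentamicin at 37 °C, 5% CO2. Cells from exponential cultures were trypsinized and plated at 4.000-20.000 cells/well by line. After 24 h recovery, compounds were added at five log-spaced concentrations (highest 100 μg/mL) for 4 days. Proliferation was read as DNA content with aqueous propidium iodide (7 μg/ml), fluorescence ex 530/em 620 nm. Points were run in triplicate.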

[2] = Cytotoxicity against human LXFL 1121L cells after 4 days by modified propidium iodide staining-based fluorescence assay; type: functional, cell-based; conditions: 96 h; outline: as §1
[3] = test system: IGROV-1; assay: Growth inhibition of human IGROV1 cells; type: functional
[4] = Cytotoxicity against human MAXF 401NL cells after 4 days by modified propidium iodide staining-based fluorescence assay; type: functional, cell-based; conditions: 96 h; outline: as §1
[5] = Cytotoxicity against human GXF251L cells after 4 days by modified propidium iodide staining-based fluorescence assay; type: functional, cell-based; conditions: GXF 251L, 96 h; outline: as §1
[6] = test system: OVCAR-5; assay: Growth inhibition of human OVCAR5 cells; type: functional
Outline: (§2)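 Values come from the NCI in vitro disease-oriented human tumor cell screen. GI50 is the concentration giving 50% growth inhibition of tumor cells; pGI50 is its −log molar form.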

[7] = test system: SN12C; assay: Growth inhibition of human SN12C cells; type: functional; outline: as §2
[8] = test system: ACHN; assay: Growth inhibition of human ACHN cells; type: functional
[9] = test system: RXF 393; assay: Growth inhibition of human RXF393 cells; type: functional; outline: as §2
[10] = Cytotoxicity against human LXFA 629L cells after 4 days by modified propidium iodide staining-based fluorescence assay; type: functional, cell-based; conditions: 96 h; outline: as §1
[11] = test system: DU-145; assay: Cytotoxicity against human DU145 cells after 4 days by modified propidium iodide staining-based fluorescence assay; type: functional, cell-based; conditions: DU-145, 96 h; outline: as §1
[12] = test system: COLO 205; assay: Growth inhibition of human COLO205 cells; type: functional
[13] = test system: HCT-116; assay: Cytotoxicity against human HCT116 cells after 4 days by modified propidium iodide staining-based fluorescence assay; type: functional, cell-based; conditions: HCT-116, 96 h; outline: as §1
[14] = test system: SNB-19; assay: Growth inhibition of human SNB19 cells; type: functional; outline: as §2
[15] = test system: HCT-116; assay: Growth inhibition of human HCT116 cells; type: functional
[16] = test system: A498; assay: Growth inhibition of human A498 cells; type: functional
[17] = Cytotoxicity against human 899L cells after 4 days by modified propidium iodide staining-based fluorescence assay; type: functional, cell-based; conditions: 96 h; outline: as §1
[18] = Cytotoxicity against human LXFA 289L cells after 4 days by modified propidium iodide staining-based fluorescence assay; type: functional, cell-based; conditions: 96 h; outline: as §1
[19] = test system: CAKI-1; assay: Growth inhibition of human Caki1 cells; type: functional
[20] = test system: KM12; assay: Growth inhibition of human KM12 cells; type: functional
[21] = Cytotoxicity against human LXFA 526L cells after 4 days by modified propidium iodide staining-based fluorescence assay; type: functional, cell-based; conditions: 96 h; outline: as §1
[22] = test system: OVCAR-8; assay: Growth inhibition of human OVCAR8 cells; type: functional; outline: as §2
[23] = test system: SK-MEL-5; assay: Growth inhibition of human SK-MEL-5 cells; type: functional; outline: as §2
[24] = Cytotoxicity against human PC3M cells after 4 days by modified propidium iodide staining-based fluorescence assay; type: functional, cell-based; conditions: PC-3M, 96 h; outline: as §1
[25] = test system: DU-145; assay: Growth inhibition of human DU145 cells; type: functional
[26] = Cytotoxicity against human MEXF 462NL cells after 4 days by modified propidium iodide staining-based fluorescence assay; type: functional, cell-based; conditions: 96 h; outline: as §1
[27] = Growth inhibition of human […] cells; type: functional; outline: as §2
[28] = test system: PANC-1; assay: Cytotoxicity against human PANC1 cells after 4 days by modified propidium iodide staining-based fluorescence assay; type: functional, cell-based; conditions: PANC-1, 96 h; outline: as §1
[29] = test system: TK-10; assay: Growth inhibition of human TK10 cells; type: functional; outline: as §2
[30] = test system: SK-OV-3; assay: Growth inhibition of human SKOV3 cells; type: functional; outline: as §2
[31] = test system: SF-268; assay: Growth inhibition of human SF268 cells; type: functional; outline: as §2
[32] = test system: MCF7; assay: Growth inhibition of human MCF7 cells; type: functional; outline: as §2
[33] = Cytotoxicity against human MEXF 276L cells after 4 days by modified propidium iodide staining-based fluorescence assay; type: functional, cell-based; conditions: MEXF276L, 96 h; outline: as §1
[34] = Cytotoxicity against human BXF 1218L cells after 4 days by modified propidium iodide staining-based fluorescence assay; type: functional, cell-based; conditions: 96 h; outline: as §1
[35] = test system: NCI-H322M; assay: Growth inhibition of human NCI-H322M cells; type: functional; outline: as §2
[36] = test system: K562; assay: Growth inhibition of human K562 cells; type: functional
[37] = test system: LOX IMVI; assay: Growth inhibition of human LOXIMVI cells; type: functional
[38] = test system: CWR22R; assay: Cytotoxicity against human 22Rv1 cells after 4 days by modified propidium iodide staining-based fluorescence assay; type: functional, cell-based; conditions: 22Rv1, 96 h; outline: as §1
[39] = test system: SR; assay: Growth inhibition of human SR cells; type: functional; outline: as §2
[40] = test system: MOLT-4; assay: Growth inhibition of human MOLT4 cells; type: functional; outline: as §2
[41] = test system: SF-539; assay: Growth inhibition of human SF539 cells; type: functional; outline: as §2
[42] = test system: NCI-H23; assay: Growth inhibition of human NCI-H23 cells; type: functional; outline: as §2

With `COc1ccc2c(c1)c(-c1ccc(-c3cn(C)c4ccc(OC)cc34)o1)cn2C` the IC50 [1] was 22 µg/mL (≈ 56.9 µM), the IC50 [2] was 43.4 µg/mL (≈ 112 µM) and the GI50 [3] was 29.6 µM. It also gave an IC50 [4] of 8.1 µg/mL (≈ 21 µM), an IC50 [5] of 3.8 µg/mL (≈ 9.83 µM) and a GI50 [6] of 2.79 µM. It also gave a GI50 [7] of 21.6 µM, a GI50 [8] of 3.74 µM and a GI50 [9] of 10.4 µM. For the same compound, the IC50 [10] was 4.1 µg/mL (≈ 10.6 µM), the IC50 [11] was > 100 µg/mL and the GI50 [12] was 5.13 µM. It also gave an IC50 [13] of 50.4 µg/mL (≈ 130 µM), a GI50 [14] of 29.8 µM and a GI50 [15] of 8.8 µM. For the same compound, the GI50 [16] was > 100 µM, the IC50 [17] was > 100 µg/mL and the IC50 [18] was > 100 µg/mL. It also gave a GI50 [19] of 17.1 µM, a GI50 [20] of 2.73 µM and an IC50 [21] of 5.8 µg/mL (≈ 15 µM). The GI50 [22] was 8.02 µM, the GI50 [23] was 10.4 µM and the IC50 [24] was 4.1 µg/mL (≈ 10.6 µM). For the same compound, the GI50 [25] was > 100 µM, the IC50 [26] was 12.5 µg/mL (≈ 32.3 µM) and the GI50 [27] was 2.25 µM. The IC50 [28] was 6.4 µg/mL (≈ 16.6 µM), the GI50 [29] was 11 µM and the GI50 [30] was > 100 µM. For the same compound, the GI50 [31] was 9.25 µM, the GI50 [32] was 17.3 µM and the IC50 [33] was 3.8 µg/mL (≈ 9.83 µM). For the same compound, the IC50 [34] was 15.7 µg/mL (≈ 40.6 µM), the GI50 [35] was > 100 µM and the GI50 [36] was 2.86 µM. It also gave a GI50 [37] of 10.4 µM, an IC50 [38] of 33.7 µg/mL (≈ 87.2 µM) and a GI50 [39] of 1.63 µM. For the same compound, the GI50 [40] was > 100 µM, the GI50 [41] was 2.47 µM and the GI50 [42] was 17.3 µM.
